Assay results as given in ChEMBL document CHEMBL1141857, “Lichen metabolites. 1. Inhibitory action against leukotriene B4 biosynthesis by a non-redox mechanism” (J Nat Prod, 1999).

Assays:
[1] = Inhibition of AAPH-induced lipid peroxidation in bovine brain phospholipid liposome; assay type: functional, tissue-based, Bos taurus
Outline: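 Bovine brain phospholipid liposomes (1 mg/mL final) in 30 mM KH2PO4-KOH buffer, pH 7.4, with 10 mM AAPH and test compound at variable concentrations (acetone vehicle). Incubated 1 h at 37 °C with shaking. BHT, HCl and TBA then added; TBA-reactive material extracted into butanol and read at 532 nm against an MDA standard.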

[2] = Prooxidant activity assessed as hydroxyl radical formation at 75 uM measured as malondialdehyde per mmol of deoxyribose by deoxyribose assay; assay type: functional
Outline: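 Final mixture: 2 mM 2-deoxy-D-ribose, 0.1 mM FeCl3, 30 mM KH2PO4-KOH pH 7.4, 75 μM compound, acetonitrile vehicle controls; 2 h at 37 °C with shaking. TCA and TBA added, heated 100 °C 15 min, butanol-extracted, A532 read. Calibrated against MDA from tetraethoxypropane; reported as μmol MDA/mmol deoxyribose, n = 3.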

PMNL = test: Inhibition of LTB4 biosynthesis in A-23187-stimulated bovine PMNL cells; assay type: functional, cell-based; conditions: Bos taurus
Outline: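 Bovine PMNL (10^7 cells/mL) preincubated with compound 15 min at 37 °C, then stimulated with Ca-ionophore. LTB4 and 5-HETE released after 10 min quantified by reversed-phase HPLC. Inhibition = (1 − test/control) × 100, test n = 3, control n = 6–8. IC50 interpolated from log concentration–response plot using ≥4 concentrations spanning 50%.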

[3] = tested on: Radical scavenging activity; test: Antioxidant activity assessed as DPPH radical scavenging activity at equimolar amount of compound; assay type: functional
Outline: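 Test compound and DPPH mixed at equal concentrations (each […] as printed) in acetone–PBS 1:1 v/v. DPPH reduction followed spectrophotometrically at 516 nm. Reciprocal DPPH concentration plotted against time; second-order rate constant taken from slope, mean of n = 3–6.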

SMILES: CC(=O)C1=C(O)C=C2Oc3c(C(C)=O)c(O)c(C)c(O)c3[C@@]2(C)C1=O [(+)-USNIC ACID]
- IC50 [1]: > 200 µM
- Activity [2]: 1.47 µmol
- IC50 (PMNL): 42 µM
- Activity [3]: < 1 M⁻¹ s⁻¹

SMILES: O=C1c2c(O)cccc2Cc2cccc(O)c21 [ANTHRALIN]
- IC50 [1]: 79 µM
- Activity [3]: 24.2 M⁻¹ s⁻¹

SMILES: COC(=O)c1c(C)cc(OC(=O)c2c(C)cc(O)c(C=O)c2O)c(C)c1O [ATRANORIN]
- IC50 [1]: > 200 µM
- Activity [2]: 0 µmol
- IC50 (PMNL): 6 µM
- Activity [3]: 11.5 M⁻¹ s⁻¹

SMILES: COC(=O)c1c(C)cc(O)c(C)c1O [ATRARIC ACID]
- IC50 [1]: > 200 µM
- Activity [2]: 1.43 µmol
- IC50 (PMNL): > 60 µM
- Activity [3]: 5.95 M⁻¹ s⁻¹

SMILES: COc1cc(C)c(C(=O)Oc2cc(C)c(C(=O)O)c(O)c2C)c(OC)c1C [DIFFRACTAIC ACID]
- IC50 [1]: > 200 µM
- Activity [2]: 0.12 µmol
- IC50 (PMNL): 8 µM
- Activity [3]: < 1 M⁻¹ s⁻¹

SMILES: CCOC(=O)c1c(C)cc(O)c(C=O)c1O [ETHYL HEMATOMMATE]
- IC50 [1]: > 200 µM
- Activity [2]: 0.3 µmol
- IC50 (PMNL): 40 µM
- Activity [3]: 12.2 M⁻¹ s⁻¹

SMILES: Cc1cc(OC(=O)c2c(C)cc(OC(=O)c3c(C)cc(O)cc3O)cc2O)cc(O)c1C(=O)O [GYROPHORIC ACID]
- IC50 [1]: > 200 µM
- Activity [2]: 0.12 µmol
- IC50 (PMNL): > 60 µM
- Activity [3]: 3.63 M⁻¹ s⁻¹

SMILES: CC(Cc1ccc(O)c(O)c1)C(C)Cc1ccc(O)c(O)c1 (centres undefined) [NORDIHYDROGUAIARETIC ACID]
- IC50 [1]: 2 µM
- Activity [2]: 0.23 µmol
- IC50 (PMNL): 0.4 µM
- Activity [3]: > 100 M⁻¹ s⁻¹

SMILES: C=C1C(=O)O[C@@H](CCCCCCCCCCCCC)[C@@H]1C(=O)O [PROTOLICHESTERINIC ACID]
- IC50 [1]: > 200 µM
- Activity [2]: 0.08 µmol
- IC50 (PMNL): 9 µM
- Activity [3]: < 1 M⁻¹ s⁻¹
